Assay results: ChEMBL document CHEMBL3822382 (Eur J Med Chem, 2016)
Activity calls are given as the source filed them. No cut-off for these calls is given here.

Columns and labels:
[1] = Growth inhibition of human MCF7/Topo cells after 24 hrs by MTT assay; assay type: functional, cell-based
Summary of the method: (§1)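 Cells seeded at 5000/well (Ea.hy926 10,000/well) and exposed for 24 h to dilution series of 100 µM–5 pM, with DMSO as solvent control. MTT (0.5 mg/mL final) for 2 h. Formazan dissolved in SDS/acetic acid/DMSO and read at 570 nm against a 630 nm background. Viability taken relative to DMSO controls; IC50 from dose–response curves, mean of four independent experiments.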

[2] = Growth inhibition of human 518A2 cells after 72 hrs by MTT assay; assay type: functional, cell-based; conditions: 518A2, 72 h
Summary of the method: (§2)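 5000 cells/well exposed for 72 h to dilution series of 100 µM–5 pM, with DMSO as solvent control. MTT 0.5 mg/mL final for 2 h, absorbance at 570/630 nm. Percentage viable cells taken versus DMSO controls; IC50 from dose–response curves, mean of four independent experiments.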

[3] = Growth inhibition of human 518A2 cells after 24 hrs by MTT assay; assay type: functional, cell-based; conditions: 518A2, 24 h; summary of the method: as §1
HT-29 [4] = assay: Growth inhibition of combretastatin A-4 resistant human HT-29 cells after 72 hrs by MTT assay; assay type: functional, cell-based; conditions: HT-29, 72 h; summary of the method: as §2
HT-29 [5] = assay: Growth inhibition of combretastatin A-4 resistant human HT-29 cells after 24 hrs by MTT assay; assay type: functional, cell-based; conditions: HT-29, 24 h; summary of the method: as §1
[6] = Growth inhibition of human KB-V1/Vbl cells after 24 hrs by MTT assay; assay type: functional; summary of the method: as §1
Sus scrofa = organism: Sus scrofa; assay: Inhibition of porcine brain alpha/beta tubulin polymerization at 5 uM measured every 20 sec by microplate reader analysis
[7] = Growth inhibition of human HCT116 cells expressing wild type p53 after 72 hrs by MTT assay; assay type: functional, cell-based; conditions: HCT-116, 72 h
Summary of the method: (§3)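 HCT-116 cells, p53 wild-type or p53-/-, seeded at 5000/well and treated 72 h with dilution series (100 µM–5 pM) or DMSO. MTT 0.5 mg/mL for 2 h, absorbance at 570/630 nm. Viability relative to DMSO controls; IC50 from dose–response curves, mean of three independent experiments ± S.D.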

[8] = Growth inhibition of p53 null human HCT116 cells after 72 hrs by MTT assay; assay type: functional, cell-based; conditions: HCT-116, 72 h; summary of the method: as §3
[9] = Growth inhibition of primary chicken fibroblasts after 48 hrs by MTT assay; assay type: cell-based; conditions: Gallus gallus, Fibroblast
Summary of the method: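 Chicken heart fibroblasts explanted from 10-day-old embryos, seeded at 10,000/well; cardiomyocytes seeded at 20,000/well. Dilution series given for 48 h, DMSO as control. MTT 0.5 mg/mL for 2 h, absorbance at 570/630 nm. Viability versus DMSO controls; IC50 from dose–response curves, mean of three independent experiments.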

HT-29 [10] = assay: Cell cycle arrest in combretastatin A-4 resistant human HT-29 cells assessed as mitotic cells at 5 uM after 24 hrs by propidium iodide/immunostaining method (reference value: 3.1 to 3.2%); assay type: functional
Summary of the method: (§4)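 HT-29 cells (200,000/well) were treated 24 h with 100 nM indole, 5 μM CA-4 or DMSO. Cells were trypsinized, fixed in 4% formaldehyde (20 min, RT) and permeabilized in 90% ice-cold methanol (30 min). They were immunostained with anti-phospho-histone H3 (Ser10) (5 μg/mL, 37 °C, 1 h) plus an AlexaFluor-488 secondary, then stained with PI/RNase (30 min, 37 °C). Flow cytometry of 10,000 single cells assigned G1/S/G2/M.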

HT-29 [11] = assay: Cell cycle arrest in combretastatin A-4 resistant human HT-29 cells assessed as accumulation at G1 phase at 5 uM after 24 hrs by propidium iodide staining-based flow cytometry (reference value: 68.1 +/- 0.3%); assay type: functional; summary of the method: as §4
HT-29 [12] = assay: Cell cycle arrest in combretastatin A-4 resistant human HT-29 cells assessed as accumulation at S phase at 5 uM after 24 hrs by propidium iodide staining-based flow cytometry (reference value: 13.7 +/- 0.3%); assay type: functional; summary of the method: as §4
HT-29 [13] = assay: Cell cycle arrest in combretastatin A-4 resistant human HT-29 cells assessed as accumulation at G2 phase at 5 uM after 24 hrs by propidium iodide staining-based flow cytometry (reference value: 15.6 +/- 0.1%); assay type: functional; summary of the method: as §4
EA.hy 926 [14] = assay: Antivascular activity in human EAhy926 cells assessed as induction of retraction of cells to nodes at 100 nM after 16 hrs by light microscopic analysis; assay type: functional, cell-based
Summary of the method: (§5)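 Ea.hy926 cells (100,000/well) were seeded on Matrigel-coated coverslips and allowed 12 h to form vessel-like networks. Test agent (CA-4 100 nM; indoles 250 nM) or DMSO was then added for 16 h, and networks were documented by light microscopy. Viability was checked by 2 h MTT (0.5 mg/mL) relative to DMSO controls.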

EA.hy 926 [15] = assay: Antivascular activity in human EAhy926 cells assessed as change in cell morphology from stretched to rounded form at 100 nM after 16 hrs by matrigel based tube formation assay; assay type: functional; summary of the method: as §5
EA.hy 926 [16] = assay: Antivascular activity in human EAhy926 cells assessed as disruption of preformed blood vessel lke network at 100 nM after 16 hrs by matrigel based tube formation assay; assay type: functional, cell-based; summary of the method: as §5
[17] = Cytotoxicity against human EAhy926 cells assessed as cell viability at 100 nM after 16 hrs by MTT assay relative to control; assay type: cell-based, EA.hy 926; conditions: read-out: Activity
Summary of the method: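 Ea.hy926 cells (100,000/well) seeded on Matrigel-coated coverslips and left 12 h to form networks, then exposed to compound for 16 h. Viability was read by 2 h MTT (0.5 mg/mL) and absorbance of the formazan, expressed relative to DMSO controls.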

[18] = Cytotoxicity against fertilized white leghorn chicken embryos in CAM model assessed as lethality at 5 nmol after 24 hrs relative to control; assay type: organism-based, Gallus gallus; conditions: in vivo
Summary of the method: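 Day-5 fertilized eggs (37 °C, 50-60% humidity) windowed, with 6 mm silicon rings placed on CAM vessels and incubated a further 24 h. Compound diluted to 500 µM in PBS and pipetted inside the ring (10 µL = 5 nmol); DMSO control. Vessel changes documented by stereomicroscopy at 0, 12 and 24 h.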

[19] = Growth inhibition of human MCF7/Topo cells after 72 hrs by MTT assay; assay type: functional, cell-based
Summary of the method: (§6)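 MTT assay: cells seeded at 5000/well (MCF-7/Topo) or 10,000/well (Ea.hy926), then given dilution series (100 µM–5 pM) or DMSO for 72 h. MTT was added at 0.5 mg/mL final for 2 h, formazan dissolved in SDS/acetic acid/DMSO, and absorbance read at 570 nm with 630 nm background. Viability was set relative to DMSO controls, and IC50 taken as the mean of at least three experiments ± S.D.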

[20] = Growth inhibition of human EAhy926 cells after 72 hrs by MTT assay; assay type: cell-based; conditions: EA.hy 926, 72 h; summary of the method: as §6
[21] = Cell cycle arrest in human 518A2 cells assessed as accumulation at subG1 phase at 200 nM after 24 hrs by propidium iodide staining-based flow cytometry (reference value: 3.8%); assay type: functional
[22] = Cell cycle arrest in human 518A2 cells assessed as accumulation at G1 phase at 200 nM after 24 hrs by propidium iodide staining-based flow cytometry (reference value: 49.5%); assay type: functional
[23] = Cell cycle arrest in human 518A2 cells assessed as accumulation at S phase at 200 nM after 24 hrs by propidium iodide staining-based flow cytometry (reference value: 20.4%); assay type: functional
[24] = Cell cycle arrest in human 518A2 cells assessed as accumulation at G2/M phase at 200 nM after 24 hrs by propidium iodide staining-based flow cytometry (reference value: 26.3%); assay type: functional
[25] = Cell cycle arrest in human 518A2 cells assessed as apoptotic index ratio at 200 nM after 24 hrs by propidium iodide staining-based flow cytometry relative to control; assay type: functional
[26] = Cell cycle arrest in human 518A2 cells assessed as G2/M index ratio at 200 nM after 24 hrs by propidium iodide staining-based flow cytometry relative to control; assay type: functional

Compound | IC50 [1] | IC50 [2] | IC50 [3] | IC50 (HT-29 [4]) | IC50 (HT-29 [5]) | IC50 [6] | also measured
CCn1c(Cl)c(Cl)c2cc(-c3c(-c4cc(Br)c(OC)c(OC)c4)ncn3C)ccc21 | 489 nM | 767 nM | > 1000 nM | 793 nM | > 1000 nM | > 1000 nM | 
CCn1cc(Cl)c2cc(-c3c(-c4cc(OC)c(OC)c(OC)c4)ncn3C)ccc21 | 30.2 nM | 33 nM | 739 nM | 43.4 nM | 75.8 nM | 33.2 nM | 
COc1cc(-c2ncn(C)c2-c2ccc3c(c2)c(Cl)c(Cl)n3C)cc(Br)c1OC | 208 nM | 223 nM | 292 nM | 223 nM | 903 nM | 456 nM | 
COc1ccc(/C=C\c2cc(OC)c(OC)c(OC)c2)cc1O [COMBRETASTATIN A4] |  |  |  | > 5000 nM |  |  | inhibition (Sus scrofa): Active; IC50 [7]: 2.6 nM; IC50 [8]: 3.4 nM; IC50 [9]: 5480 nM; Activity (HT-29 [10]): 10.2%; Activity (HT-29 [11]): 51.4%; Activity (HT-29 [12]): 18.6%; Activity (HT-29 [13]): 18.2%; Activity (EA.hy 926 [14]): Active; Activity (EA.hy 926 [15]): Active; Activity (EA.hy 926 [16]): Active; viability at 16 h, 0.1 µM [17]: > 90%; mortality at 24 h [18]: 60%; IC50 [19]: 154 nM; IC50 [20]: 11 nM
CCn1cc(Cl)c2cc(-c3c(-c4cc(Br)c(OC)c(OC)c4)ncn3C)ccc21 | 91.3 nM | 82 nM | 216 nM | 116 nM | 246 nM | 48.4 nM | Activity [21]: 7.8%; Activity [22]: 39.7%; Activity [23]: 17.4%; Activity [24]: 35.2%; Ratio [25]: 5.1; Ratio [26]: 1.7
CCn1cc(Cl)c2cc(-c3c(-c4cc(I)c(OC)c(OC)c4)ncn3C)ccc21 | 81.2 nM | 168 nM | 211 nM | 178 nM | 482 nM | 83.2 nM | 
COc1cc(-c2ncn(C)c2-c2ccc3c(c2)c(Cl)cn3C)cc(I)c1OC | 53.3 nM | 35.7 nM | 56.7 nM | 39.7 nM | 35.1 nM | 49.8 nM | 
COc1cc(-c2ncn(C)c2-c2ccc3c(c2)c(Cl)cn3C)cc(Cl)c1OC | 26.9 nM | 32.4 nM | 174 nM | 31.4 nM | 33.7 nM | 37.9 nM | 
